Results from different studies.
Compare with care: the assays were run in different laboratories.
Target: Serine/threonine-protein kinase 26 (STK26, Homo sapiens, UniProt Q9P289)

Compound	assay	setting	endpoint	result
c1cnn2ncc(-c3ccnc(N4CCC45COC5)n3)c2c1	cell-free assay	1 µM	remaining signal	64%
c1ccc(CNc2nc(N3CCOc4ccccc43)nc3c2CCCC3)cc1	target engagement in cells, inhibitor, chemoproteomics	20 mM	inhibition	38.2%
CC1(C)NC(=O)c2[nH]c3c(Cl)c(Cl)ccc3c2C1C#N (stereo not drawn)	thermal stability, DSF	10 µM	ΔTm	2.4 °C
COc1cc(Nc2cnc(C#N)c(O[C@H](C)CN(C)C)n2)ncc1-c1cnn(C)c1	enzyme activity, inhibitor, radiometric	1 µM	remaining activity	83%
O=C(NCCCNc1nc(Nc2cccc(NC(=O)N3CCCC3)c2)ncc1I)c1cccs1	enzyme activity, inhibitor	1 µM	inhibition	-93%
CN(C)c1nccc(-c2cnc3ncccn23)n1	cell-free assay	1 µM	remaining signal	68%
CN(C)C(=O)Cn1cc(-c2nc(C3(c4ccc(-c5cnc(N)nc5)cc4)CC3)no2)cn1	cell-free assay, competition with immobilised ligand	1 µM	remaining binding	89%
Cc1ccc(NC(=O)c2ccc(C)c(C(F)(F)F)c2)cc1C#Cc1nn(C2CCC(O)CC2)c2ncnc(N)c12 (stereo not drawn)	cell-free assay	10 µM	remaining signal	73%
Cc1noc([C@H]2C[C@@H](c3ccc(C(F)(F)F)cc3)CN(C(=O)N3CCS(=O)(=O)C3)C2)n1	cell-free assay, competition with immobilised ligand	1 µM	remaining binding	74%
COc1cc2ncnc(Nc3ccc(Oc4ccccc4)cc3C)c2cc1OC	enzyme activity, inhibitor	1 µM	inhibition	-2%
CN1CCC2(CC1)NC(=O)c1c(c3ccc(Cl)c(Cl)c3n1C)C2C#N (racemic)	thermal stability, DSF	10 µM	ΔTm	1.7 °C
Cc1sc(C(=O)NC2COC2)cc1-n1cc(NC(=O)Nc2c(F)cccc2Cl)cn1	enzyme activity, inhibitor	10 µM	remaining activity	72.4%
Cn1c2c(c3ccc(Cl)c(Cl)c31)C(C#N)C1(CCNCC1)NC2=O (racemic)	thermal stability, DSF	10 µM	ΔTm	-0.5 °C
CC(C)(C)c1nc2c(s1)c1nc(N)ncc1c1ccc(NS(=O)(=O)c3c(F)cccc3F)c(F)c12	enzyme activity, inhibitor, radiometric	1 µM	remaining activity	98%
COc1cc(-c2cc(-c3ccc(N4CCNCC4)cc3)cnc2N)cc(OC)c1OC	enzyme activity, inhibitor	0.1 µM	inhibition	0%
Oc1ccc(-c2nc(-c3ccncc3)c(-c3ccc(F)cc3)[nH]2)cc1	cell-free assay	0.5 µM	remaining signal	101%
FC(F)c1nc2ccccc2n1-c1nc(N2CCOCC2)nc(N2CCOCC2)n1	enzyme activity, inhibitor	10 µM	remaining activity	88%
CCN1CCC2(CC1)NC(=O)c1c(c3ccc(Cl)c(Cl)c3n1C)C2C#N (racemic)	thermal stability, DSF	10 µM	ΔTm	-0.2 °C
Cc1ccc(C(=O)Nc2ccc(CN3CCN(C)CC3)c(C(F)(F)F)c2)cc1C#Cc1cnc2cccnn12	enzyme activity, inhibitor	23.5 nM	remaining activity	86%
Cc1nccc(COC(=O)N2C[C@@H]3[C@@H](CNC(=O)c4ccc5[nH]nnc5c4)[C@@H]3C2)n1	cell-free assay, competition with immobilised ligand	1 µM	remaining binding	77%

Compound	assay	setting	endpoint	result
CN(C)c1nccc(-c2cnn3ncccc23)n1	cell-free assay	1 µM	remaining signal	100%
CCC(=O)N[C@H]1CC[C@@H](C(=O)N(C)c2ccc(-c3nc4ccccc4o3)cc2)C1	cell-free assay, competition with immobilised ligand	1 µM	remaining binding	76%
Nc1nc(NC2CCCCC2)sc1C(=O)c1ccccc1	enzyme activity, inhibitor	10 µM	remaining activity	76%
F[C@@H]1CCN(c2nccc(-c3cnn4ncccc34)n2)C1	cell-free assay	1 µM	remaining signal	100%
CN(C)C1CCN(CC#Cc2nn(C3CCCC3)c3nc(NCc4ccccc4)ncc23)C1 (stereo not drawn)	enzyme activity, inhibitor, FRET	0.1 µM	inhibition	9%
Oc1cccc(-c2nc(N3CCOCC3)c3oc4ncccc4c3n2)c1	cell-free assay	0.5 µM	remaining signal	98.6%
NS(=O)(=O)c1cc(NC(=O)Cc2ccccc2)ccc1Oc1cccc(Cl)c1	cell-free assay, competition with immobilised ligand	1 µM	remaining binding	99%
O=C1NC(=O)c2cc(Nc3ccc(F)cc3)c(Nc3ccc(F)cc3)cc21	cell-free assay	0.5 µM	remaining signal	99%
CC/C(=N\NC(=O)NCc1cccc(O)c1)c1ccc(O)c(C)c1O	enzyme activity, inhibitor	0.1 µM	inhibition	1.3%
N[C@@H]1CCN(c2nccc(-c3cnn4ncccc34)n2)C1	cell-free assay	1 µM	remaining signal	100%
CC(C)(O)[C@H]1CC[C@H](Nc2ccc3ncc(-c4cccc(C(F)(F)F)c4)n3n2)CC1	enzyme activity, inhibitor	1 µM	remaining activity	109%
C[C@H]1CCN(c2nccc(-c3cnn4ncccc34)n2)C1	cell-free assay	1 µM	remaining signal	73%
O=C(NC[C@@H]1[C@H]2CN(C(=O)OCc3cc(C(F)(F)F)cc(C(F)(F)F)c3)C[C@@H]12)c1ccc2[nH]nnc2c1	cell-free assay, competition with immobilised ligand	1 µM	remaining binding	76%
CCCS(=O)(=O)Nc1ccc(F)c(C(=O)c2c[nH]c3ncc(-c4ccc(Cl)cc4)cc23)c1F	enzyme activity, inhibitor	1 µM	inhibition	< 10%
CCCCNc1ncc2c(-c3ccc(F)cc3)nn(C[C@H]3CC[C@H](N)CC3)c2n1	target engagement in cells, inhibitor, chemoproteomics	20 mM	inhibition	1.8%
O=C(Nc1ccc(Oc2ccc(F)cc2)cc1)N1CCc2ncccc2[C@H]1c1ccc(F)cc1	cell-free assay, competition with immobilised ligand	1 µM	remaining binding	100%
COc1cc(-c2cc(-c3ccc(N4CCNCC4)cc3)cnc2C)cc(OC)c1OC	enzyme activity, inhibitor	1 µM	inhibition	12%
CN(C(=O)c1ccccc1)c1cc(N(C)c2ccc3c(c2)CCc2ccc(C(=O)NCCN4CCOCC4)cc2C3=O)ccc1F	cell-free assay, competition with immobilised ligand	1 µM	remaining binding	78%
FC(F)(F)Oc1cccc(-c2cnc3ccc(-c4ccncc4)nn23)c1	enzyme activity, inhibitor, radiometric	1 µM	activity vs control	96%
